The results in this text go back to ChEMBL document CHEMBL1124084, “Studies on scavengers of active oxygen species. 1. Synthesis and biological activity of 2-O-alkylascorbic acids” (J Med Chem, 1988).

Structures are written as SMILES. pIC50: −log10 of the molar value. Some results are limits rather than exact numbers.

The species named for experiment [1] is Rattus norvegicus. Briefly: Antilipid peroxidation was determined. The experiment is classed as functional. In outline: (§1)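 Rat brain lipid peroxidation: brains from male SD rats (12 weeks old), exsanguinated under pentobarbital anaesthesia, homogenized to 5% in phosphate buffer pH 7.4. Homogenate incubated with test drug at 37 °C for 1 h. Lipid peroxide quantified by the thiobarbituric acid method.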

Experiment [2] can be described thus: Reducing activity determined by the use of stable radical alpha,alpha-di-phenyl-beta-picrylhydrazyl (DPPH). Set-up: concentration or dose not given beside the values.
The subject of experiment [3] is Rattus norvegicus. Briefly: Effect of AOS scavenger on premeture ventricular complexes PVCs, arrhythmias induced by ischemia-reperfusion in anesthetized rat, duration at 10 mg/kg. It counts as functional, Cardiac ventricle. The following applies: 10 mg/kg.
Experiment [4] has as its system Rattus norvegicus. As to the kind of experiment: Effect of AOS scavenger on ventricular fibrillation (VF), arrhythmias induced by ischemia-reperfusion in anesthetized rat, duration at 10 mg/kg. It counts as functional, Cardiac ventricle.
In experiment [5] the test system is Rattus norvegicus. As to the kind of experiment: Effect of AOS scavenger on ventricular tachycardia (VT), arrhythmias induced by ischemia-reperfusion in anesthetized rat, frequency, times at 10 mg/kg. It counts as functional, Cardiac ventricle.
In experiment [6] the test system is Rattus norvegicus. As to the kind of experiment: Effect of AOS scavenger on ventricular fibrillation (VF), arrhythmias induced by ischemia-reperfusion in anesthetized rat, frequency, times at 10 mg/kg. It counts as functional, Cardiac ventricle. The note with it: 10 mg/kg.
The test system of experiment [7] is Rattus norvegicus. Briefly: Effect of AOS scavenger on ventricular tachycardia (VT),arrhythmias induced by ischemia-reperfusion in anesthetized rat, duration at 10 mg/kg. The experiment is classed as functional, Cardiac ventricle. The note with it: 10 mg/kg.
The test system of experiment [8] is Rattus norvegicus. Briefly: Effect of AOS scavenger on ventricular tachycardia (VT),arrhythmias induced by ischemia-reperfusion in anesthetized rat incidence at 10 mg/kg; 4/5. It counts as functional, Cardiac ventricle.
The species entered for experiment [9] is Rattus norvegicus. Briefly: Inhibition of lipid peroxidation was determined with rat brain tissue homogenates. It counts as functional. In outline:
(§2)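 Brains excised from male SD rats (12 weeks), exsanguinated under pentobarbital anesthesia; 5% homogenate in phosphate buffer pH 7.4 incubated with test drug 1 h at 37 °C; lipid peroxide quantified by thiobarbituric acid method.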

Experiment [10] relates to Rattus norvegicus. As to the kind of experiment: Effect of AOS scavenger on ventricular fibrillation (VF),arrhythmias induced by ischemia-reperfusion in anesthetized rat, incidence at 10 mg/kg; 5/5. It counts as functional, Cardiac ventricle.
Experiment [11] is filed under the species Rattus norvegicus. Briefly: Inhibition of lipid peroxidation was determined with rat brain tissue homogenates. The experiment is classed as functional. The method, boiled down:
as §2

Experiment [12] is filed under the species Rattus norvegicus. As to the kind of experiment: Antilipid peroxidation was measured at 10e-5 M concentration. It counts as functional. In outline:
as §1

For experiment [13], the system named is Rattus norvegicus. As to the kind of experiment: Effect of AOS scavenger on ventricular fibrillation (VF), arrhythmias induced by ischemia-reperfusion in anesthetized rat, incidence at 3 mg/kg; 6/6. It counts as functional, Cardiac ventricle.
Experiment [14] has as its system Rattus norvegicus. As to the kind of experiment: Effect of AOS scavenger on arrhythmias induced by ischemia-reperfusion in anesthetized rat measured as ventricular tachycardia (VT), incidence at 3 mg/kg; 6/6. It counts as functional, Cardiac ventricle.
The test system of experiment [15] is Rattus norvegicus. Briefly: Effect of AOS scavenger on arrhythmias induced by ischemia-reperfusion in anesthetized rat measured as ventricular tachycardia (VT), frequency, times at 3 mg/kg. The experiment is classed as functional, Cardiac ventricle.
Experiment [16] deals with Rattus norvegicus. Briefly: Effect of AOS scavenger on arrhythmias induced by ischemia-reperfusion in anesthetized rat measured as ventricular tachycardia (VT), duration at 3 mg/kg. The experiment is classed as functional, Cardiac ventricle.
Experiment [17] has as its system Rattus norvegicus. Briefly: Effect of AOS scavenger on ventricular fibrillation (VF), arrhythmias induced by ischemia-reperfusion in anesthetized rat, incidence at 3 mg/kg. It counts as functional, Cardiac ventricle.
Experiment [18] relates to Rattus norvegicus. Briefly: Effect of AOS scavenger on premeture ventricular complexes PVCs, arrhythmias induced by ischemia-reperfusion in anesthetized rat, duration at 3 mg/kg. The experiment is classed as functional, Cardiac ventricle.
Experiment [19] is filed under the species Rattus norvegicus. As to the kind of experiment: Reducing activity determined by the use of stable radical alpha,alpha-di-phenyl-beta-picrylhydrazyl (DPPH). It counts as functional, organism-based. In outline:
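Compound mixed with equimolar α,α-diphenyl-β-picrylhydrazyl; absorbance at 517 nm read after 20 min; reducing activity taken as absorbance difference from control.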

For experiment [20], the system named is Rattus norvegicus. Briefly: Effect of AOS scavenger on ventricular tachycardia (VT),arrhythmias induced by ischemia-reperfusion in anesthetized rat, incidence at 20 mg/kg; 8/8. It counts as functional, Cardiac ventricle. The method, boiled down:
(§3)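 Male SD rats (9–13 weeks, 250–370 g) under pentobarbital anesthesia with artificial respiration underwent thoracotomy and LAD coronary occlusion followed by reperfusion. Dosing was oral, 20 mg/kg at 24 h and again 20 mg/kg at 5 min before occlusion. VF and VT incidence, frequency and duration, and mean PVCs/min were recorded at 10 min postreperfusion.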

Experiment [21] has as its system Rattus norvegicus. As to the kind of experiment: Effect of AOS scavenger on premeture ventricular complexes PVCs, arrhythmias induced by ischemia-reperfusion in anesthetized rat, duration at 20 mg/kg; PVSc/min. The experiment is classed as functional, Cardiac ventricle. The method, boiled down:
as §3

Experiment [22] concerns Rattus norvegicus. As to the kind of experiment: Effect of AOS scavenger on ventricular fibrillation (VF), arrhythmias induced by ischemia-reperfusion in anesthetized rat, frequency, times at 20 mg/kg. It counts as functional, Cardiac ventricle. In outline:
as §3

Experiment [23] concerns Rattus norvegicus. Briefly: Effect of AOS scavenger on ventricular fibrillation (VF),arrhythmias induced by ischemia-reperfusion in anesthetized rat, duration at 20 mg/kg. It counts as functional, Cardiac ventricle. The method, boiled down: as §3
Experiment [24] deals with Rattus norvegicus. As to the kind of experiment: Effect of AOS scavenger on ventricular tachycardia (VT), arrhythmias induced by ischemia-reperfusion in anesthetized rat, frequency, times at 20 mg/kg. The experiment is classed as functional, Cardiac ventricle. The method, boiled down: as §3
Experiment [25] deals with Rattus norvegicus. Briefly: Effect of AOS scavenger on ventricular tachycardia (VT),arrhythmias induced by ischemia-reperfusion in anesthetized rat, duration at 20 mg/kg. The experiment is classed as functional, Cardiac ventricle. In outline: as §3
The subject of experiment [26] is Rattus norvegicus. As to the kind of experiment: Effect of AOS scavenger on ventricular fibrillation (VF),arrhythmias induced by ischemia-reperfusion in anesthetized rat, incidence at 20 mg/kg; 4/8. The experiment is classed as functional, Cardiac ventricle. In outline:
as §3

Turning to `CCCCCCCCCCCCCCCCCCOC1=C(O)[C@@H](C(O)CO)OC1=O` (stereo in doubt; 5k), the Antilipid peroxidation in the experiment filed under Rattus norvegicus [1] turned out to be 65.9%. Moreover, in [2], the Reducing activity is 95.4%.
A word on the pIC50: it is the negative decadic logarithm of the IC50, by convention in mol/L. For the molecule `CCCCCCCCCCCCCCCCCCOC1=C(O)[C@@H](C(O)CO)OC1=O` (stereo in doubt; 8) [listing 1 of 2 here], in the experiment with Rattus norvegicus [3], the PVCs is < 4 PVCs/min. The Duration is reported as 122.4 s with Rattus norvegicus [4] and 11.8 s in the experiment with Rattus norvegicus [7]. For the same molecule, the results for the Frequency in the experiment on Rattus norvegicus [5] and with Rattus norvegicus [6] were 3.8 and 1.6, respectively. Also, the Incidence with Rattus norvegicus [8] amounted to 4 N; in the experiment on Rattus norvegicus [10] it was 5 N. In the experiment filed under Rattus norvegicus [9], this molecule showed a pIC50 of 5.01.
In the case of `CCCCCCCCCCCCOC1=C(O)OC(C(O)CO)C1=O` (stereo not given), the pIC50 in the experiment filed under Rattus norvegicus [11] is 5.27. Further, the Antilipid peroxidation in the experiment filed under Rattus norvegicus [1] was 67.4%.
With `CCCCCCCCCOC1=C(O)OC(C(O)CO)C1=O` (stereo not given), the pIC50 in the experiment filed under Rattus norvegicus [11] was 4.57. For the same molecule, the Antilipid peroxidation in the experiment filed under Rattus norvegicus [1] was determined as 22.4%.
Consider `CCCCCCCCCCCCCCCCCCOC1=C(O)OC(C2COC(C)(C)O2)C1=O` (stereo not given), for which, in the experiment filed under Rattus norvegicus [12], the Antilipid peroxidation was determined as 58.5%. Further, the pIC50 in the experiment listed under Rattus norvegicus [11] was 5.62.
As for `CCCCCCCCCCCCCOC1=C(O)OC(C(O)CO)C1=O` (stereo not given), the pIC50 in the experiment listed under Rattus norvegicus [11] is 5.13. The Antilipid peroxidation in the experiment listed under Rattus norvegicus [1] was determined as 57.4%.
Regarding `O=C1O[C@H]([C@@H](O)CO)C(O)=C1O` [ASCORBIC ACID], the Incidence in the experiment with Rattus norvegicus [13] and with Rattus norvegicus [14] was 6 N in each case. In addition, the Frequency with Rattus norvegicus [15] was determined as 3.7; with Rattus norvegicus [17], 4. In addition, the Duration with Rattus norvegicus [16] is given as 8.2 s; in the experiment on Rattus norvegicus [17], 41.4 s. Further, the Activity in the experiment on Rattus norvegicus [18] came to 7.4 min. The Antilipid peroxidation in the experiment listed under Rattus norvegicus [1] is -71%. In the experiment listed under Rattus norvegicus [19], this molecule registered a Reducing activity of 93.4%.
In the case of `CCCCCCCCCCCCCCCCCCOC1=C(O)[C@@H](C(O)CO)OC1=O` (stereo in doubt; 8) [listing 2 of 2 here], the Antilipid peroxidation in the experiment listed under Rattus norvegicus [1] turned out to be 44.7%.
`CCCCCCCCCCCCCCCCCCCCOC1=C(O)OC(C(O)CO)C1=O` (stereo not given) had a pIC50 in the experiment listed under Rattus norvegicus [11] of 5.33. Further, in the experiment listed under Rattus norvegicus [1], the Antilipid peroxidation was found to be 75.8%. In experiment [2], this molecule showed a Reducing activity of 95.3%.
For `CCCCCCCCCCCCCCCCCOC1=C(O)OC(C(O)CO)C1=O` (stereo not given), in the experiment filed under Rattus norvegicus [11], the pIC50 was 4.96. Further, the Antilipid peroxidation in the experiment listed under Rattus norvegicus [1] was 48.8%.
As to `Oc1ncnc2[nH]ncc12` [ALLOPURINOL], the Incidence with Rattus norvegicus [20] is recorded as 8 N; in the experiment with Rattus norvegicus [26], 4 N. In the experiment on Rattus norvegicus [21], the Activity stood at 2.7 min. For the same molecule, the figures for the Frequency in the experiment with Rattus norvegicus [22] and in the experiment on Rattus norvegicus [24] were 0.9 and 3.1, respectively. The Duration in the experiment on Rattus norvegicus [23] is reported as 1.3 s; with Rattus norvegicus [25] it was 5.9 s.
